From ChEMBL document CHEMBL3351932, “Discovery of BI 207524, an indole diamide NS5B thumb pocket 1 inhibitor with improved potency for the potential treatment of chronic hepatitis C virus infection” (J Med Chem, 2014)

Experiments:
[1] = Inhibition of HCV full-length NS5B polymerase; set-up: species or system Hepacivirus hominis
Method in brief: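 Polymerase inhibition with full-length NS5B enzyme in a biochemical assay; IC50 averaged from duplicate measurements, at least two determinations.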

[2] = Inhibition of Hepatitis C virus genotype 1b Con1 NS5B RNA dependent RNA polymerase activity using Bright-Glo luciferase substrate by cell-based 1b luciferase reporter assay; set-up: species or system Hepatitis C virus (isolate Con1)
Method in brief: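 Cell-based genotype 1b luciferase reporter replicon assay; EC50 determined in duplicate, values averaged over at least two determinations.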

[3] = Plasma concentration in rat at 4 mg/kg, po cassette dosing after 1 hr; type: ADME, organism-based; set-up: dose 4 mg/kg, route oral
Method in brief: (§1)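 Cassette screen: mixture of 4 compounds, each at 4 mg/kg, dosed orally to 2 rats; plasma sampled at 1 h and 2 h, solid-phase extracted and quantified by HPLC-UV or LC/MS against calibration standards in blank plasma (LOQ 7 ng/mL).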

[4] = Half life in human liver microsomes; type: ADME
[5] = Half life in rat liver microsomes; type: ADME
[6] = Permeability across apical to basolateral side in human Caco2 cells; type: ADME, cell-based; conditions: Caco-2, read-out: permeability
[7] = Plasma concentration in rat at 4 mg/kg, po cassette dosing after 2 hrs; type: ADME, organism-based; set-up: dose 4 mg/kg, route oral; method in brief: as §1
[8] = Mean residence time in rat at 10 mg/kg, po; type: ADME, organism-based; set-up: dose 10 mg/kg, route oral; conditions: in vivo
Method in brief: (§2)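 Single-compound oral PK after overnight fast; 10 mg/kg given as suspension in 0.5% methylcellulose and 0.3% Tween-80, with or without 1% NMP as added solubilizer; N=3 per dose and route. Plasma kept on ice, centrifuged at 4°C, stored near -20°C, extracted by solid phase, quantified by HPLC-UV or LC/MS against blank-plasma standards (LOQ 7 ng/mL); non-compartmental analysis.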

[9] = Half life in rat at 2 mg/kg, iv; type: ADME, organism-based; set-up: dose 2 mg/kg, route intravenous; conditions: in vivo
Method in brief: (§3)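 Fasted animals dosed IV by bolus at 2 mg/kg in 70% PEG-400:30% water; N=3 per dose and route. Plasma separated at 4°C, stored near -20°C, solid-phase extracted, assayed by HPLC-UV or LC/MS with blank-plasma calibration (r2 > 0.99, LOQ 7 ng/mL); parameters from non-compartmental analysis.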

[10] = Clearance in rat at 2 mg/kg, iv; type: ADME, organism-based; set-up: dose 2 mg/kg, route intravenous; conditions: in vivo; method in brief: as §3
[11] = Oral bioavailability in rat at 10 mg/kg; type: ADME, organism-based; conditions: in vivo; method in brief: as §2
[12] = Volume of distribution at steady state in rat at 2 mg/kg, iv; type: ADME, organism-based; set-up: dose 2 mg/kg, route intravenous; conditions: in vivo, read-out: Vdss; method in brief: as §3
[13] = AUC in rat at 10 mg/kg, po; type: ADME, organism-based; set-up: dose 10 mg/kg, route oral; conditions: plasma; method in brief: as §2
[14] = Cmax in rat at 10 mg/kg, po; type: ADME, organism-based; set-up: dose 10 mg/kg, route oral; conditions: in vivo; method in brief: as §2

| IC50 [1] | EC50 [2] | concentration at 1 h [3] | half-life [4] | Papp A→B [6] | concentration at 2 h [7] | Compound | further results |
| --- | --- | --- | --- | --- | --- | --- | --- |
| 330 nM | 26 nM | 500 nM | 1.35 h | 18 ×10⁻⁶ cm/s | 300 nM | CCOc1cc(NC(=O)C2(NC(=O)c3ccc4c(C5CCCC5)c(-c5ccc(Cl)cn5)n(C)c4c3)CCC2)ccc1/C=C/C(=O)O | half-life [5]: 1.73 h |
| 380 nM | 34 nM |  | 3.25 h |  |  | CCOc1cc(NC(=O)C2(NC(=O)c3ccc4c(C5CCCC5)c(-c5ncc(Cl)cn5)n(C)c4c3)CC2)ccc1/C=C/C(=O)O |  |
| 460 nM | 19 nM | 1800 nM | 2.57 h | 13 ×10⁻⁶ cm/s | 2100 nM | CCOc1cc(NC(=O)C2(NC(=O)c3ccc4c(C5CCCC5)c(-c5ncc(Br)cn5)n(C)c4c3)CCC2)ccc1/C=C/C(=O)O | half-life [5]: 1.73 h |
| 48 nM | 24 nM | 900 nM | 1.07 h | 19 ×10⁻⁶ cm/s | 400 nM | CCOc1cc(NC(=O)C2(NC(=O)c3ccc4c(C5CCCC5)c(-c5ccccn5)n(C)c4c3)CCC2)ccc1/C=C/C(=O)O |  |
| 410 nM | 21 nM |  |  |  |  | CCOc1cc(NC(=O)C2(NC(=O)c3ccc4c(C5CCCC5)c(-c5ccccc5)n(C)c4c3)CCC2)ccc1/C=C/C(=O)O |  |
| 2250 nM | > 2500 nM |  |  |  |  | Cn1c(-c2ccccn2)c(C2CCCC2)c2ccc(C(=O)NC3(C(=O)Nc4ccc(/C=C/C(=O)O)cc4C(F)(F)F)CCC3)cc21 |  |
| 340 nM | 8 nM | 400 nM |  | 17.6 ×10⁻⁶ cm/s |  | COc1cc(NC(=O)C2(NC(=O)c3ccc4c(C5CCCC5)c(-c5ccccn5)n(C)c4c3)CCC2)cc(OC)c1/C=C/C(=O)O | half-life [5]: 0.7 h |
| 69 nM | 79 nM |  |  |  |  | Cc1cc(NC(=O)C2(NC(=O)c3ccc4c(C5CCCC5)c(-c5ccccn5)n(C)c4c3)CCC2)ccc1/C=C/C(=O)O |  |
| 27 nM | 8 nM | 500 nM |  | 24 ×10⁻⁶ cm/s | 100 nM | CCOc1cc(NC(=O)C(C)(C)NC(=O)c2ccc3c(C4CCCC4)c(-c4ncc(Cl)cn4)n(C)c3c2)ccc1/C=C/C(=O)O |  |
| 300 nM |  |  |  |  |  | Cn1c(-c2ccccn2)c(C2CCCC2)c2ccc(C(=O)NC3(C(=O)Nc4ccc(/C=C/C(=O)O)cc4Cl)CCC3)cc21 |  |
| 44 nM | 170 nM |  |  |  |  | Cn1c(-c2ccccn2)c(C2CCCC2)c2ccc(C(=O)NC3(C(=O)Nc4ccc(/C=C/C(=O)O)c(O)c4)CCC3)cc21 |  |
| 61 nM | 130 nM |  |  |  |  | Cn1c(-c2ccccn2)c(C2CCCC2)c2ccc(C(=O)NC3(C(=O)Nc4ccc(/C=C/C(=O)O)c(F)c4)CCC3)cc21 |  |
| 230 nM | 560 nM |  |  |  |  | Cn1c(-c2ccccn2)c(C2CCCC2)c2ccc(C(=O)NC3(C(=O)Nc4ccc(/C=C/C(=O)O)cc4F)CCC3)cc21 |  |
| 56 nM | 27 nM |  | 1.45 h |  |  | COCCOc1cc(NC(=O)C2(NC(=O)c3ccc4c(C5CCCC5)c(-c5ccccn5)n(C)c4c3)CCC2)ccc1/C=C/C(=O)O |  |
| 370 nM | 1030 nM |  |  |  |  | Cc1cc(/C=C/C(=O)O)ccc1NC(=O)C1(NC(=O)c2ccc3c(C4CCCC4)c(-c4ccccn4)n(C)c3c2)CCC1 |  |
| 110 nM | 16 nM | 1300 nM | 1.2 h | 17 ×10⁻⁶ cm/s | 800 nM | CCOc1cc(NC(=O)C2(NC(=O)c3ccc4c(C5CCCC5)c(-c5ccc(F)cn5)n(C)c4c3)CCC2)ccc1/C=C/C(=O)O | MRT [8]: 3 h; half-life [9]: 1.5 h; clearance [10]: 6.2 mL/min/kg; bioavailability [11]: 17%; Vd [12]: 0.42 L/kg; AUC [13]: 6.1 µM·h; Cmax [14]: 2200 nM |

| IC50 [1] | EC50 [2] | concentration at 1 h [3] | half-life [4] | Papp A→B [6] | concentration at 2 h [7] | Compound | further results |
| --- | --- | --- | --- | --- | --- | --- | --- |
| 100 nM | 110 nM |  |  |  |  | Cn1c(-c2ccccn2)c(C2CCCC2)c2ccc(C(=O)NC3(C(=O)Nc4ccc(/C=C/C(=O)O)c(Cl)c4)CCC3)cc21 |  |
| 440 nM | 250 nM |  |  |  |  | Cn1c(-c2ccccn2)c(C2CCCC2)c2ccc(C(=O)NC3(C(=O)Nc4ccc(/C=C/C(=O)O)cc4O)CCC3)cc21 |  |
| 180 nM | 230 nM |  |  |  |  | Cn1c(-c2ccccn2)c(C2CCCC2)c2ccc(C(=O)NC3(C(=O)Nc4ccc(/C=C/C(=O)O)c(C(F)(F)F)c4)CCC3)cc21 |  |
| 47 nM | 32 nM | 1100 nM | 1.37 h |  | 500 nM | COc1cc(NC(=O)C2(NC(=O)c3ccc4c(C5CCCC5)c(-c5ccccn5)n(C)c4c3)CCC2)ccc1/C=C/C(=O)O |  |
| 48 nM | 21 nM |  | 0.767 h |  |  | CCOc1cc(NC(=O)C2(NC(=O)c3ccc4c(C5CCCC5)c(-c5cnccn5)n(C)c4c3)CCC2)ccc1/C=C/C(=O)O |  |
| 330 nM | 10 nM | 100 nM | 1.3 h | 9.4 ×10⁻⁶ cm/s | 100 nM | CCOc1cc(NC(=O)C2(NC(=O)c3ccc4c(C5CCCC5)c(-c5cccc(N)n5)n(C)c4c3)CCC2)ccc1/C=C/C(=O)O |  |
| 190 nM | 12 nM | 400 nM | 0.733 h |  | 100 nM | CCOc1cc(NC(=O)C2(NC(=O)c3ccc4c(C5CCCC5)c(-c5cnn(C)c5)n(C)c4c3)CCC2)ccc1/C=C/C(=O)O |  |
| 1320 nM | > 2800 nM |  |  |  |  | Cn1c(-c2ccccn2)c(C2CCCC2)c2ccc(C(=O)NC3(C(=O)Nc4c(F)cc(/C=C/C(=O)O)cc4F)CCC3)cc21 |  |
| 250 nM | 46 nM |  | 3.85 h |  |  | Cn1c(-c2ccccn2)c(C2CCCC2)c2ccc(C(=O)NC3(C(=O)Nc4ccc(/C=C/C(=O)O)c(OCC5CC5)c4)CCC3)cc21 |  |
| 150 nM | 12 nM |  | 0.6 h |  |  | CCOc1cc(NC(=O)C2(NC(=O)c3ccc4c(C5CCCC5)c(-c5nccs5)n(C)c4c3)CCC2)ccc1/C=C/C(=O)O |  |
| 130 nM | 36 nM | 400 nM | 2.07 h | 19 ×10⁻⁶ cm/s | 200 nM | CCCOc1cc(NC(=O)C2(NC(=O)c3ccc4c(C5CCCC5)c(-c5ccccn5)n(C)c4c3)CCC2)ccc1/C=C/C(=O)O |  |
| 110 nM | 36 nM | 1300 nM | 1.9 h | 19 ×10⁻⁶ cm/s | 800 nM | CC(C)Oc1cc(NC(=O)C2(NC(=O)c3ccc4c(C5CCCC5)c(-c5ccccn5)n(C)c4c3)CCC2)ccc1/C=C/C(=O)O |  |
| 200 nM | 13 nM | 1700 nM | > 5 h | 17 ×10⁻⁶ cm/s | 1100 nM | COCCOc1cc(NC(=O)C2(NC(=O)c3ccc4c(C5CCCC5)c(-c5ncc(Cl)cn5)n(C)c4c3)CCC2)ccc1/C=C/C(=O)O | MRT [8]: 4.1 h; half-life [9]: 2.1 h; clearance [10]: 3.7 mL/min/kg; bioavailability [11]: 16%; Vd [12]: 0.29 L/kg; AUC [13]: 10.6 µM·h; Cmax [14]: 4100 nM |
| 280 nM | 65 nM |  | 0.833 h |  |  | Cn1c(-c2ccccn2)c(C2CCCC2)c2ccc(C(=O)NC3(C(=O)Nc4ccc(/C=C/C(=O)O)c(OC5CCC5)c4)CCC3)cc21 |  |
| 420 nM | 55 nM |  | > 5 h |  |  | CC(C)COc1cc(NC(=O)C2(NC(=O)c3ccc4c(C5CCCC5)c(-c5ccccn5)n(C)c4c3)CCC2)ccc1/C=C/C(=O)O |  |
| 200 nM | 10 nM | 200 nM | 2.15 h | 12 ×10⁻⁶ cm/s |  | COCCOc1cc(NC(=O)C(C)(C)NC(=O)c2ccc3c(C4CCCC4)c(-c4ncc(Cl)cn4)n(C)c3c2)ccc1/C=C/C(=O)O |  |
